How the values were obtained:
[1] = target: T1, Sphingosine 1-phosphate receptor 1 (Homo sapiens, UniProt P21453); experiment: Antagonist activity at S1P1 receptor expressed in HEK293 cells assessed as inhibition of S1P-induced cAMP response after 90 mins by spectrophotometry; type: functional, cell-based
[2] = Drug uptake in nu/nu homozygous mouse plasma at 100 mg/kg, po as a solution of 10% EtOH/40% PEG400/20% Captisol/water + 1:1 HCl after 1 hr by HPLC/MS/MS analysis; type: ADME, organism-based; set-up: dose 100 mg/kg, route oral
Procedure, shortened: (§1)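 Female Nu/Nu mice (~8 wk, 20-22 g) given a single 100 mpk oral dose at 10 mL/kg. Vehicles: 10% EtOH/45% or 40% PEG400/water + 1 molar equiv HCl, 10% EtOH/40% PEG400/20% Captisol + HCl, or 10% NMP/90% corn oil. Heparinized blood collected 1 and 4 h post-dose; plasma analysed by HPLC/MS/MS.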

[3] = Drug uptake in nu/nu homozygous mouse plasma at 100 mg/kg, po as a solution of 10% EtOH/40% PEG400/20% Captisol/water + 1:1 HCl after 4 hrs by HPLC/MS/MS analysis; type: ADME, organism-based; set-up: dose 100 mg/kg, route oral; procedure, shortened: as §1
[4] = target: Cytochrome P450 2D6 (Homo sapiens, UniProt P10635); experiment: Inhibition of human CYP2D6 using bufuralol as substrate by LC/MS/MS analysis; type: ADME
Chain of Cytochrome P450 2D6 (P10635 whole entry): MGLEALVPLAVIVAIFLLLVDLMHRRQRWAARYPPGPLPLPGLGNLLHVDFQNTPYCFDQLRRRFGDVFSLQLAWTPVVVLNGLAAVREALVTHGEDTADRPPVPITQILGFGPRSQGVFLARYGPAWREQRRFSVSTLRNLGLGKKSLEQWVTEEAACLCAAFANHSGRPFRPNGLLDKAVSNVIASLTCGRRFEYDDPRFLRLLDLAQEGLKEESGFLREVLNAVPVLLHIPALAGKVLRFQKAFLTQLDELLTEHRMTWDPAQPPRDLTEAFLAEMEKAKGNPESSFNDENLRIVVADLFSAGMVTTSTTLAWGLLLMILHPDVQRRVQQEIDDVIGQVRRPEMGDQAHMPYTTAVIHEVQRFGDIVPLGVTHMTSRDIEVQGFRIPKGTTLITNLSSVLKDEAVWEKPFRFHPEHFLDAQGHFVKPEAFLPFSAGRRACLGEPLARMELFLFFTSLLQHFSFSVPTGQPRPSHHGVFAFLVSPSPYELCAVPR
Procedure, shortened: (§2)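 Pooled human liver microsomes in 100 mM potassium phosphate, pH 7.4, at 37 °C with 1000 µM NADPH for 15 min. Microsomes 0.15 mg/mL for CYP2C9 and CYP2D6, 0.25 mg/mL for CYP3A4. Inhibitor tested at six concentrations (0.2–50 µM). Reactions quenched with acetonitrile; metabolite measured by LC/MS/MS; IC50 from 4-parameter sigmoidal fit.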

[5] = AUC (0 to infinity) in overnight fasted CD Sprague-Dawley rat at 3 mg/kg, po by HPLC/MS/MS analysis; type: ADME, organism-based; set-up: dose 3 mg/kg, route oral, time infinity; details: plasma
Procedure, shortened: (§3)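 Female Sprague-Dawley CD rats (9-10 wk, 201-225 g), fasted overnight and fed again 4 h post-dose. Given 3 mpk orally as a solution in EtOH/PEG400/water (5:45:50), n=4. Jugular-catheter blood drawn into heparin at 0.08-144 h (15 time points). Plasma assayed by HPLC/MS/MS; parameters from non-compartmental analysis.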

[6] = target: Cytochrome P450 3A4 (Homo sapiens, UniProt P08684); experiment: Inhibition of human CYP3A4 using testosterone as substrate by LC/MS/MS analysis; type: ADME; procedure, shortened: as §2
Chain of Cytochrome P450 3A4 (P08684 whole entry): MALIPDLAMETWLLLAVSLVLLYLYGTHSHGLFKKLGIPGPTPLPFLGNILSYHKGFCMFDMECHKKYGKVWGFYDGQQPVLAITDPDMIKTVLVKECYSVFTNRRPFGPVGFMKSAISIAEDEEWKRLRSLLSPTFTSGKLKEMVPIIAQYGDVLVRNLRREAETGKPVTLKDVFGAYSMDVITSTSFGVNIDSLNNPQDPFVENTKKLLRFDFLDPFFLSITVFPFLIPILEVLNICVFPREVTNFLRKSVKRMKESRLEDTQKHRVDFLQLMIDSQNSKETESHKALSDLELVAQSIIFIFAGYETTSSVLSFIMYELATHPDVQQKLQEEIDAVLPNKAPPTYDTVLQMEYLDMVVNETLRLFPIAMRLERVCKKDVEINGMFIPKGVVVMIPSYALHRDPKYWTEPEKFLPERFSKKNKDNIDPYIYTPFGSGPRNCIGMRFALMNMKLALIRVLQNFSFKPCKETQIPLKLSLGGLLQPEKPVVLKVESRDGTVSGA

[7] = Cmax in overnight fasted beagle dog at 3 mg/kg, po by HPLC/MS/MS analysis; type: ADME, organism-based, Canis lupus familiaris; set-up: dose 3 mg/kg, route oral; details: in vivo
Procedure, shortened: (§4)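 Male beagle dogs fasted overnight and fed again 4 h post-dose; groups of 3. Study design covered 3 mpk IV and PO. Oral dose by gavage at 3 mpk in EtOH/PEG400/water (5:45:50). K-EDTA blood taken pre-dose and at 0.08-48 h. Plasma assayed by HPLC/MS/MS; non-compartmental PK parameters.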

[8] = Half life in overnight fasted cynomolgus monkey at 3 mg/kg, po by HPLC/MS/MS analysis; type: ADME, organism-based, Macaca fascicularis; set-up: dose 3 mg/kg, route oral; details: in vivo
Procedure, shortened: (§5)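 Male cynomolgus monkeys fasted overnight and fed again 4 h post-dose; groups of 3. Dosed 3 mpk intravenously and by oral gavage as a solution in EtOH/PEG400/water (5:45:50). K-EDTA blood taken pre-dose and at 0.08-48 h. Plasma assayed by HPLC/MS/MS; non-compartmental analysis.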

[9] = Half life in overnight fasted beagle dog at 3 mg/kg, po by HPLC/MS/MS analysis; type: ADME, organism-based, Canis lupus familiaris; set-up: dose 3 mg/kg, route oral; details: in vivo; procedure, shortened: as §4
[10] = Oral bioavailability in overnight fasted CD Sprague-Dawley rat at 3 mg/kg by HPLC/MS/MS analysis; type: ADME, organism-based; details: in vivo
[11] = Cmax in overnight fasted cynomolgus monkey at 3 mg/kg, po by HPLC/MS/MS analysis; type: ADME, organism-based, Macaca fascicularis; set-up: dose 3 mg/kg, route oral; details: in vivo; procedure, shortened: as §5
[12] = Oral bioavailability in overnight fasted beagle dog at 3 mg/kg by HPLC/MS/MS analysis; type: ADME, organism-based, Canis lupus familiaris; details: in vivo; procedure, shortened: as §4
[13] = target: Sphingosine 1-phosphate receptor 2 (Homo sapiens, UniProt O95136); experiment: Antagonist activity at S1P2 receptor expressed in HEK293 cells assessed as inhibition of S1P-induced tango beta-arrestin recruitment preincubated for 30 mins prior S1P addition measured after 16 to 18 hrs by luciferase reporter gene assay; type: functional, cell-based
Chain of Sphingosine 1-phosphate receptor 2 (O95136 whole entry): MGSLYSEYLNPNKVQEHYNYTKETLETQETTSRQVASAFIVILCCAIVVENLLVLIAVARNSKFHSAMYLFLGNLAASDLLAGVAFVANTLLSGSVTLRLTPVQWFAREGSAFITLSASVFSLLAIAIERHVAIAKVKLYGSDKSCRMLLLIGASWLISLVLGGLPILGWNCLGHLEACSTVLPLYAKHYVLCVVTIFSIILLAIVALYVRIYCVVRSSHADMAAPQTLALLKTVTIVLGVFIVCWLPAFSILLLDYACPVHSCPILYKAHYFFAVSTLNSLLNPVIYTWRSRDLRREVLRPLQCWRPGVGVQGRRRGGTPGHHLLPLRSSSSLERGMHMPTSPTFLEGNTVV

[14] = Cmax in overnight fasted CD Sprague-Dawley rat at 3 mg/kg, po by HPLC/MS/MS analysis; type: ADME, organism-based; set-up: dose 3 mg/kg, route oral; details: in vivo; procedure, shortened: as §3
[15] = target: Cytochrome P450 2C9 (Homo sapiens, UniProt P11712); experiment: Inhibition of human CYP2C9 using tolbutamide as substrate by LC/MS/MS analysis; type: ADME; procedure, shortened: as §2
Chain of Cytochrome P450 2C9 (P11712 whole entry): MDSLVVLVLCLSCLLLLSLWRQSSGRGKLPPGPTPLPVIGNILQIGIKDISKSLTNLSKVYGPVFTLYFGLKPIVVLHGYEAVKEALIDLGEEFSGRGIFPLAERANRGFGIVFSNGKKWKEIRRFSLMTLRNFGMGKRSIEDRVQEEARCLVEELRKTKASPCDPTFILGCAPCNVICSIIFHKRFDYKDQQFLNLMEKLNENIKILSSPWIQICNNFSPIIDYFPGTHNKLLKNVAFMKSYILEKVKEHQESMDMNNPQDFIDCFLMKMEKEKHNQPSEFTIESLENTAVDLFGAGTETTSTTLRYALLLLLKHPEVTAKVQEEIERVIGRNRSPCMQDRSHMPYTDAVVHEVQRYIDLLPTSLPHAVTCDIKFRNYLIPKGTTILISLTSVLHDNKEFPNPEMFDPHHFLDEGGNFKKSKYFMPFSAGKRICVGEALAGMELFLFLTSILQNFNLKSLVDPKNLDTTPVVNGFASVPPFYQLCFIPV

[16] = Half life in overnight fasted CD Sprague-Dawley rat at 3 mg/kg, po by HPLC/MS/MS analysis; type: ADME, organism-based; set-up: dose 3 mg/kg, route oral; details: in vivo; procedure, shortened: as §3
[17] = target: T1, Sphingosine 1-phosphate receptor 1; experiment: Antagonist activity at S1P1 receptor expressed in HEK293 cells assessed as inhibition of S1P-induced tango beta-arrestin recruitment preincubated for 30 mins prior S1P addition measured after 16 to 18 hrs by luciferase reporter gene assay; type: functional, cell-based
[18] = target: Sphingosine 1-phosphate receptor 3 (Homo sapiens, UniProt Q99500); experiment: Antagonist activity at S1P3 receptor expressed in HEK293 cells assessed as inhibition of S1P-induced tango beta-arrestin recruitment preincubated for 30 mins prior S1P addition measured after 16 to 18 hrs by luciferase reporter gene assay; type: functional, cell-based
Chain of Sphingosine 1-phosphate receptor 3 (Q99500 whole entry): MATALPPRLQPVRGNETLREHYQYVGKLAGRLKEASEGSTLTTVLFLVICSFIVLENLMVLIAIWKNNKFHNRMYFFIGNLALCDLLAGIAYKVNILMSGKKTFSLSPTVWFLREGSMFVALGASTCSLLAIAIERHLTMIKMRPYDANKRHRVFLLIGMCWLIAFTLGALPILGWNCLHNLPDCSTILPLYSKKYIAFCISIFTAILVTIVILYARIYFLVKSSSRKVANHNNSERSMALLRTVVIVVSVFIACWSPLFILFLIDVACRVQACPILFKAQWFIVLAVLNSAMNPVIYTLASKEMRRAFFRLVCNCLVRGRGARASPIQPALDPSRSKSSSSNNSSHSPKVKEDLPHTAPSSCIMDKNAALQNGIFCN

[19] = Drug uptake in nu/nu homozygous mouse plasma at 100 mg/kg, po as a suspension in 10% NMP/corn oil after 24 hrs by HPLC/MS/MS analysis; type: ADME, organism-based; set-up: dose 100 mg/kg, route oral
[20] = AUC (0 to infinity) in overnight fasted cynomolgus monkey at 3 mg/kg, po by HPLC/MS/MS analysis; type: ADME, organism-based, Macaca fascicularis; set-up: time infinity, dose 3 mg/kg, route oral; details: plasma; procedure, shortened: as §5
[21] = Antitumor activity against human MDA-MB-231T cells xenografted in athymic nude mouse assessed as tumor growth inhibition at 100 mg/kg, po qd for 14 days post implantation measured for 14 days; type: functional; details: 336 h, read-out: TGI
Procedure, shortened: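 MDA-MB-231T cells grown in DMEM with 10% FBS. 1 x 10⁶ cells in ice-cold HBSS implanted into the mammary fat pad of female athymic nude (NCr) mice, 5-8 wk. Daily oral dosing at 10 mL/kg, solutions made fresh daily. Tumor weight measured twice weekly; TGI calculated against vehicle and staging-day weights; 2-tailed t-test, p<0.05.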

[22] = Oral bioavailability in overnight fasted cynomolgus monkey at 3 mg/kg by HPLC/MS/MS analysis; type: ADME, organism-based, Macaca fascicularis; details: in vivo; procedure, shortened: as §5
[23] = AUC (0 to infinity) in overnight fasted beagle dog at 3 mg/kg, po by HPLC/MS/MS analysis; type: ADME, organism-based, Canis lupus familiaris; set-up: time infinity, dose 3 mg/kg, route oral; details: plasma; procedure, shortened: as §4
[24] = Drug uptake in nu/nu homozygous mouse plasma at 100 mg/kg, po as a suspension in 10% NMP/corn oil after 4 hrs by HPLC/MS/MS analysis; type: ADME, organism-based; set-up: dose 100 mg/kg, route oral; procedure, shortened: as §1

T1 sequence (P21453 whole entry): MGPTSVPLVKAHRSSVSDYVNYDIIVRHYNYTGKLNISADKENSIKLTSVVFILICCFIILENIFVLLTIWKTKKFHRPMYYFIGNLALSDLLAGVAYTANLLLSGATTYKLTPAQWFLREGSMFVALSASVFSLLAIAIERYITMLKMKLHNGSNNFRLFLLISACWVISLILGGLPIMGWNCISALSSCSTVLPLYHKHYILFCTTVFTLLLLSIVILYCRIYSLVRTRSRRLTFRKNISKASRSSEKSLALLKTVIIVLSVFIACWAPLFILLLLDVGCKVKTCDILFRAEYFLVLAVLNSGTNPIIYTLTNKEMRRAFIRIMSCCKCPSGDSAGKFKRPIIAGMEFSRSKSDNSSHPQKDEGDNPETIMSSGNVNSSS

`O=C(Cc1c[nH]cn1)N[C@@H](COCc1ccccc1)c1nc2cc(Oc3ccc(F)cc3)ccc2[nH]1` gave an IC50 [1] of 0.239 µM, a concentration at 1 h [2] of 18.7 µM and a concentration at 4 h [3] of 2.7 µM.

Work on `O=C(Nc1ccc(Oc2ccc(F)cc2)cc1)[C@@H]1C[C@@H](Cc2ccc(F)cc2)CN1C(=O)Cn1ccnn1` yielded an IC50 [4] of 20.3 µM, an AUC(0-inf) [5] of 108 µM·h and an IC50 [6] greater than 20 µM. For the same compound, the Cmax [7] was 5.4 µM, the IC50 [1] was 0.0058 µM and the half-life [8] was 6.4 h. It also gave a half-life [9] of 34 h, a bioavailability [10] of 76.4% and a Cmax [11] of 1.5 µM. The bioavailability [12] was 99.9%, the IC50 [13] was greater than 10 µM and the Cmax [14] was 3.2 µM. It also gave an IC50 [15] of 17.3 µM, a half-life [16] of 22.5 h and an IC50 [17] of 0.026 µM. For the same compound, the IC50 [18] was greater than 10 µM, the concentration at 24 h [19] was 4.7 µM and the AUC(0-inf) [20] was 16.7 µM·h. The inhibition in vivo at 100 mg/kg [21] was 43%, the bioavailability [22] was 45.7% and the AUC(0-inf) [23] was 108 µM·h. The concentration at 4 h [24] was 16.7 µM.

From ChEMBL document CHEMBL2016445, “Discovery of a novel class of potent and orally bioavailable sphingosine 1-phosphate receptor 1 antagonists” (J Med Chem, 2012)
